Assay [1] relates to Plasmodium falciparum. Description: Antiplasmodial activity against chloroquine-sensitive Plasmodium falciparum D6 by LDH release assay. Type of assay: functional, organism-based. In general terms: Release of lactate dehydrogenase indicates damage to the cell membrane.
Assay [2] in a line: Selectivity index, IC50 for african green monkey (Cercopithecus aethiops) Vero cells to IC50 for chloroquine-resistant Plasmodium falciparum W2.
The nature of assay [3]: Selectivity index, IC50 for african green monkey (Cercopithecus aethiops) Vero cells to IC50 for chloroquine-sensitive Plasmodium falciparum D6. Type of assay: functional. The method in brief: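 The selectivity index of antimalarial activity was calculated from Vero cell cytotoxicity relative to the antiplasmodial IC50 against each P. falciparum clone (D6 or W2).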
The subject of another assay is HepG2. The assay is described as follows: Cytotoxicity against human HepG2 cells. The assay is classed as cell-based. The essentials:
(§1)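 Cytotoxicity was run in parallel on three mammalian lines: LLC-PK11 (pig kidney epithelial cells), HepG2 (human hepatoma cells) and Vero (monkey kidney […]). Compounds with no cytotoxicity up to the highest tested concentration, 48, were recorded as NC.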

In assay [4] the test system is Plasmodium falciparum. Description: Antiplasmodial activity against chloroquine-resistant Plasmodium falciparum W2 by LDH release assay. Type of assay: functional, organism-based.
In a further assay the test system is Vero. Description: Cytotoxicity against african green monkey Vero cells. The assay is classed as cell-based. The conditions noted are these: Chlorocebus sabaeus. The method in brief:
as §1

The nature of assay [5]: Cytotoxicity against pig LLC-PK11 cells. The assay is classed as cell-based. To be noted: Sus scrofa. The essentials:
as §1

As for `COc1cc(Nc2nc(NCCCNc3ccnc4cc(Cl)ccc34)nc(N3CCOCC3)n2)cc(OC)c1`, the IC50 was 0.25 µM in the assay with Plasmodium falciparum [1]; 25.4 µM with HepG2; 0.22 µM in the assay on Plasmodium falciparum [4]; 32.7 µM with Vero; 8.3 µM in assay [5]. For the same molecule, the “Selectivity Index” value was determined as 148.6 in assay [2] and 130.8 in assay [3].

For `Clc1ccc2c(NCCCNc3nc(NC4CCCCC4)nc(N4CCCCC4)n3)ccnc2c1`, the IC50 in the assay with Plasmodium falciparum [1] came out at 1.74 µM; in the assay on HepG2, 8.3 µM; in the assay on Plasmodium falciparum [4], 2.22 µM; in the assay on Vero it was 34.3 µM; in assay [5] it was 10.5 µM. Moreover, the entries for the “Selectivity Index” value in assay [2] and in assay [3] were 15.4 and 19.7, respectively.

`C[C@@H]1CC[C@H]2[C@@H](C)C(=O)O[C@@H]3O[C@@]4(C)CC[C@@H]1[C@]32OO4` [ARTEMISININ]: the values for the IC50 in the assay with Plasmodium falciparum [1] and in the assay with Plasmodium falciparum [4] were 0.03 µM and 0.025 µM, respectively. Also, the entries for the “Selectivity Index” value in assay [2] and in assay [3] were >670 and >500, respectively.

Take `COc1cccc2c1C(=O)c1c(O)c3c(c(O)c1C2=O)C[C@@](O)(C(=O)CO)C[C@@H]3O[C@H]1C[C@H](N)[C@H](O)[C@H](C)O1` [DOXORUBICIN]: the results for the IC50 (in the assay on HepG2; with Vero; in assay [5]) were 0.42 µM, 20 µM and 0.85 µM, respectively.

What is called IC50 is the concentration that gives 50% inhibition.
